Assay results as given in ChEMBL document CHEMBL4373711, “Development of 3,5-Dinitrophenyl-Containing 1,2,4-Triazoles and Their Trifluoromethyl Analogues as Highly Efficient Antitubercular Agents Inhibiting Decaprenylphosphoryl-β-d-ribofuranose 2'-Oxidase” (J Med Chem, 2019).
≈ marks a conversion by molar mass, not a printed value. Calls of active or inactive are those of the source. No cut-off for these calls is given here.

How the values were obtained:
[1] = Genotoxicity in Salmonella typhimurium TA100 at 30 uM in absence of rat liver S9 fraction by Ames test; format: toxicity; conditions: salmonella enterica subsp. enterica serovar typhimurium, s9, 30 µM
[2] = Genotoxicity in Salmonella typhimurium TA98 at 30 uM in absence of rat liver S9 fraction by Ames test; format: toxicity; conditions: salmonella enterica subsp. enterica serovar typhimurium, s9, 30 µM
[3] = molecular target: T1, Decaprenylphosphoryl-beta-D-ribose oxidase (Mycobacterium tuberculosis (strain ATCC 25618 / H37Rv)) (UniProt P9WJF1); experiment: Inhibition of DprE1 in Mycobacterium tuberculosis H37Rv assessed as accumulation of trehalose dimycolates at 10 times MIC measured after 24 hrs in presence of [14C]-acetate by TLC-based autoradiography
T1 sequence (whole entry): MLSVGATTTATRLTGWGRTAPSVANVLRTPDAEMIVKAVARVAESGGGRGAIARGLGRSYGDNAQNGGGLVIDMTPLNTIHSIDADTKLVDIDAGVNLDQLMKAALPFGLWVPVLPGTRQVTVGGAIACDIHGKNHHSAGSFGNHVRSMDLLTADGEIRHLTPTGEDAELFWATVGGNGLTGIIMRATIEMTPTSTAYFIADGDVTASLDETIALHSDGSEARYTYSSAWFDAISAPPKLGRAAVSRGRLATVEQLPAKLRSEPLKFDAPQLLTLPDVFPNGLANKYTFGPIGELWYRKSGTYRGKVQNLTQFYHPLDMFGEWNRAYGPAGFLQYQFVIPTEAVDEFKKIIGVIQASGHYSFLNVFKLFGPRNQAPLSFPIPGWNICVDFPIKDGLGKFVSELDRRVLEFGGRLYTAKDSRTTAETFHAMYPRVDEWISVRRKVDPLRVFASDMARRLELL
In short: (§1)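 M. tuberculosis H37Rv cultures were exposed to compound at final 10× or 100× MIC, or to DMSO, together with [14C]-acetate at 1 µCi/ml final. After 24 h, lipids were extracted in CHCl3/CH3OH (2:1) for 2 h at 65 °C and given two Folch washes. Extracts were run on TLC in CHCl3/CH3OH/H2O (20:4:0.5), then autoradiographed for 7 days at -80 °C.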

[4] = molecular target: T2, Decaprenylphosphoryl-beta-D-ribose oxidase (Mycobacterium smegmatis (strain ATCC 700084 / mc(2)155)) (UniProt A0R607); experiment: Inhibition of DprE1 in Mycolicibacterium smegmatis MC2 155 lysate assessed as reduction in epimerization of P[14C]RPP to DP[14C]A at 70 uM measured after 1.5 hrs in presence of NADH by TLC-based autoradiography; format: subcellular
T2 sequence (whole entry): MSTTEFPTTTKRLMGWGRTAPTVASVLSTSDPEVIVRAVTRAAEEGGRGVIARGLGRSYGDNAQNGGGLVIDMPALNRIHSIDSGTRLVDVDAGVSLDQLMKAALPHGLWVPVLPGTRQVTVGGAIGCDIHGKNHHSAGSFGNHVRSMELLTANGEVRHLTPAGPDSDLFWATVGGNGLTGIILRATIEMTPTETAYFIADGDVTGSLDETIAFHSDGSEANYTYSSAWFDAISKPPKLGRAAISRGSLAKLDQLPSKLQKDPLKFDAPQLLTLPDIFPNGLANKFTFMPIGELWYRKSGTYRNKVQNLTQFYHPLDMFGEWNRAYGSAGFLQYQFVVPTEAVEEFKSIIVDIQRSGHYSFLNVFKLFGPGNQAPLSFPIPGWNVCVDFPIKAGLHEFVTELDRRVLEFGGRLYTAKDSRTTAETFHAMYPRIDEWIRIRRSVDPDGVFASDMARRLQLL
In short: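 Cell-free DPA synthesis used a membrane/cell-envelope fraction (430 µg), spun at 100 000 × g, from sonicated M. smegmatis mc2155. The fraction was incubated 1.5 h with 15,000 dpm P[14C]RPP and NADH. BTZ was used at 70 µM and test compounds at 700 µM final, both added from DMSO stocks. Lipids were extracted, 25% was resolved by TLC, and autoradiography ran 8 days at -80 °C.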

[5] = molecular target: T1, Decaprenylphosphoryl-beta-D-ribose oxidase (Mycobacterium tuberculosis (strain ATCC 25618 / H37Rv)); experiment: Inhibition of DprE1 in Mycobacterium tuberculosis H37Rv assessed as accumulation of trehalose monomycolates at 10 times MIC measured after 24 hrs in presence of [14C]-acetate by TLC-based autoradiography; in short: as §1
[6] = test system: Mycobacterium tuberculosis; experiment: Antitubercular activity against Mycobacterium tuberculosis H37Rv; format: functional
[7] = test system: Mycobacterium kansasii; experiment: Antimycobacterial activity against Mycobacterium kansasii 6509/96 after 14 days; format: functional; conditions: 6509/96, 336 h
In short: (§2)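 Microdilution in Šula's semisynthetic medium; compounds in DMSO at 32–0.03 µM. Inoculum from 1.0 McFarland suspension diluted 10-4. […] Isoniazid and rifampicin as reference drugs.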

[8] = test system: Mycobacterium kansasii; experiment: Antimycobacterial activity against Mycobacterium kansasii 6509/96 after 7 days; format: functional; conditions: 6509/96, 168 h; in short: as §2
[9] = test system: HepG2; experiment: Cytotoxicity against human HepG2 cells assessed as reduction in cell viability after 48 hrs by CellTiter 96 aqueous one solution assay; format: cell-based; conditions: HepG2, 48 h
[10] = test system: Mycobacterium tuberculosis; experiment: Antimycobacterial activity against Mycobacterium tuberculosis H37Rv CNCTC My 331/88 after 14 days; format: functional; conditions: H37Rv CNCTC My 331/88, 336 h
In short: (§3)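 M. tuberculosis strains (H37Rv and clinical MDR/XDR isolates) tested by microdilution in Šula's semisynthetic medium. Compounds were dissolved in DMSO and tested at 32 to 0.03 µM in twofold steps. Inoculum was a 1.0 McFarland suspension diluted 10-3. Plates were incubated at 37 °C and read at 14 and 21 days.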

[11] = test system: Staphylococcus aureus; experiment: Antibacterial activity against Staphylococcus aureus subsp. aureus ATCC 29213 CCM 4223 measured after 24 to 48 hrs by alamar blue dye based broth microdilution assay; format: functional, organism-based
[12] = Cytotoxicity against human A431 cells assessed as cell viability at 30 uM after 48 hrs by CellTiter 96 aqueous one solution assay relative to control; format: cell-based, A-431; conditions: read-out: Activity
In short: (§4)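 HepG2 (DMEM, 10% FBS, 1 mM pyruvate) or A431 (DMEM, 10% FBS) seeded 10,000 cells/well, 24 h at 37 °C, 5% CO2, then 30 µM compound for 48 h. MTS reagent 60 min, absorbance 490 nm, background subtracted; 0.1% DMSO vehicle = 100%, 10% SDS = 0% viability.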

[13] = test system: A-431; experiment: Cytotoxicity against human A431 cells assessed as reduction in cell viability after 48 hrs by CellTiter 96 aqueous one solution assay; format: cell-based; conditions: A-431, 48 h
[14] = test system: Mycobacterium avium; experiment: Antimycobacterial activity against Mycobacterium avium CNCTC My 330/88 after 14 days; format: functional; conditions: CNCTC My 330/88, 336 h
In short: (§5)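 M. avium was tested by microdilution in Šula's semisynthetic medium, with compounds dissolved in DMSO and serially diluted from 1000 down to 1. Inoculum was a 1.0 McFarland suspension diluted 10-5. Plates were incubated at 37 °C and read at 14 and 21 days. […] Isoniazid and rifampicin served as standards.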

[15] = test system: Mycobacterium kansasii; experiment: Antimycobacterial activity against Mycobacterium kansasii CNCTC My 235/80 after 14 days; format: functional; conditions: CNCTC My 235/80, 336 h; in short: as §2
[16] = test system: Mycobacterium kansasii; experiment: Antimycobacterial activity against Mycobacterium kansasii CNCTC My 235/80 after 7 days; format: functional; conditions: CNCTC My 235/80, 168 h; in short: as §2
[17] = Cytotoxicity against human HepG2 cells assessed as cell viability at 30 uM after 48 hrs by CellTiter 96 aqueous one solution assay relative to control; format: cell-based; conditions: read-out: Activity; in short: as §4
[18] = test system: Mycobacterium avium; experiment: Antimycobacterial activity against Mycobacterium avium CNCTC My 330/88 after 21 days; format: functional; conditions: CNCTC My 330/88, 504 h; in short: as §5
[19] = test system: Mycobacterium tuberculosis; experiment: Antimycobacterial activity against Mycobacterium tuberculosis H37Rv CNCTC My 331/88 after 21 days; format: functional; conditions: H37Rv CNCTC My 331/88, 504 h; in short: as §3
[20] = test system: Candida albicans; experiment: Antifungal activity against Candida albicans ATCC 24433 CCM 8320 measured after 24 to 48 hrs by alamar blue dye based broth microdilution assay; format: functional, organism-based
[21] = test system: Mycobacterium kansasii; experiment: Antimycobacterial activity against Mycobacterium kansasii 6509/96 after 21 days; format: functional; conditions: 6509/96, 504 h; in short: as §2
[22] = test system: Mycobacterium kansasii; experiment: Antimycobacterial activity against Mycobacterium kansasii CNCTC My 235/80 after 21 days; format: functional; conditions: CNCTC My 235/80, 504 h; in short: as §2

## [N-]=[N+]=[N-].[Na+] [SODIUM AZIDE]
[1]
  Activity: Toxic

## O=[N+]([O-])c1ccc2c(c1)Cc1ccccc1-2 [2-NITROFLUORENE]
[2]
  Activity: Toxic

## C[C@H]1COC2(CCN(c3nc(=O)c4cc(C(F)(F)F)cc([N+](=O)[O-])c4s3)CC2)O1
[3]
  inhibition: Active
[4]
  inhibition: Active
[5]
  inhibition: Active

## O=[N+]([O-])c1cn2c(n1)OC[C@@H](OCc1ccc(OC(F)(F)F)cc1)C2 [PRETOMANID]
[6]
  MIC: 0.05 to 0.7 µM (≈ 0.018 to 0.251 µg/mL)

## C[C@]1(COc2ccc(N3CCC(Oc4ccc(OC(F)(F)F)cc4)CC3)cc2)Cn2cc([N+](=O)[O-])nc2O1
[6]
  MIC: 0.023 µM (≈ 0.0123 µg/mL)

## CSc1nnc(-c2cc([N+](=O)[O-])cc([N+](=O)[O-])c2)n1Cc1ccccc1
[7]
  MIC99: 8 µM (≈ 2.97 µg/mL)
[8]
  MIC99: 4 µM (≈ 1.49 µg/mL)
[9]
  IC50: > 30 µM
[10]
  MIC99: 0.5 µM (≈ 0.186 µg/mL)
[11]
  Activity: Active
[12]
  viability at 48 h, 30 µM: 83%
[13]
  IC50: > 30 µM
[14]
  MIC99: 500 µM (≈ 186 µg/mL)
[15]
  MIC99: 4 µM (≈ 1.49 µg/mL)
[16]
  MIC99: 2 µM (≈ 0.743 µg/mL)
[17]
  viability at 48 h, 30 µM: 93%
[18]
  MIC99: 500 µM (≈ 186 µg/mL)
[19]
  MIC99: 1 µM (≈ 0.371 µg/mL)
[20]
  Activity: Active
[21]
  MIC99: 8 µM (≈ 2.97 µg/mL)
[22]
  MIC99: 4 µM (≈ 1.49 µg/mL)

## COc1nc2ccc(Br)cc2cc1[C@@H](c1ccccc1)[C@@](O)(CCN(C)C)c1cccc2ccccc12 [BEDAQUILINE]
[6]
  MIC: 0.05 µM (≈ 0.0278 µg/mL)

## O=c1nc(N2CCN(CC3CCCCC3)CC2)sc2c([N+](=O)[O-])cc(C(F)(F)F)cc12 [MACOZINONE]
[6]
  MIC: 0.0004 µM (≈ 0.000183 µg/mL)
